The source of these data is ChEMBL document CHEMBL3244254, “Hypolipidemic activity of 5-aryl-3-methylvaleric acid derivatives” (J Med Chem, 1977).

Test [1] deals with Rattus norvegicus. Put plainly: Hypolipidemic activity in intact normal CD rat assessed as reduction in serum triglyceride level at 0.38 mmol/kg/day administered through diet for 5 days measured on day 6. Type of test: functional. In a few lines: (§1)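 Male CD rats, 300–380 g, housed in pairs, 12-h light/dark, free access to food and water. Test agent mixed into ground chow at 0.2%; controls got plain ground chow; 8 rats per group. Body weight and group food intake recorded. Fed 5 days, anesthetized on day 6, blood collected, serum total cholesterol or triglyceride measured. Expressed as % reduction vs concurrent controls, Student's t test p ≤ 0.05.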

In test [2] the test system is Rattus norvegicus. Put plainly: Hypolipidemic activity in intact normal CD rat assessed as reduction in serum cholesterol level at 0.38 mmol/kg/day administered through diet for 5 days measured on day 6. The class given is functional. In short, it runs like this:
as §1

For test [3], the target named is T1, 3-hydroxy-3-methylglutaryl-coenzyme A reductase (Rattus norvegicus, UniProt P51639).
T1 sequence (P51639 whole entry): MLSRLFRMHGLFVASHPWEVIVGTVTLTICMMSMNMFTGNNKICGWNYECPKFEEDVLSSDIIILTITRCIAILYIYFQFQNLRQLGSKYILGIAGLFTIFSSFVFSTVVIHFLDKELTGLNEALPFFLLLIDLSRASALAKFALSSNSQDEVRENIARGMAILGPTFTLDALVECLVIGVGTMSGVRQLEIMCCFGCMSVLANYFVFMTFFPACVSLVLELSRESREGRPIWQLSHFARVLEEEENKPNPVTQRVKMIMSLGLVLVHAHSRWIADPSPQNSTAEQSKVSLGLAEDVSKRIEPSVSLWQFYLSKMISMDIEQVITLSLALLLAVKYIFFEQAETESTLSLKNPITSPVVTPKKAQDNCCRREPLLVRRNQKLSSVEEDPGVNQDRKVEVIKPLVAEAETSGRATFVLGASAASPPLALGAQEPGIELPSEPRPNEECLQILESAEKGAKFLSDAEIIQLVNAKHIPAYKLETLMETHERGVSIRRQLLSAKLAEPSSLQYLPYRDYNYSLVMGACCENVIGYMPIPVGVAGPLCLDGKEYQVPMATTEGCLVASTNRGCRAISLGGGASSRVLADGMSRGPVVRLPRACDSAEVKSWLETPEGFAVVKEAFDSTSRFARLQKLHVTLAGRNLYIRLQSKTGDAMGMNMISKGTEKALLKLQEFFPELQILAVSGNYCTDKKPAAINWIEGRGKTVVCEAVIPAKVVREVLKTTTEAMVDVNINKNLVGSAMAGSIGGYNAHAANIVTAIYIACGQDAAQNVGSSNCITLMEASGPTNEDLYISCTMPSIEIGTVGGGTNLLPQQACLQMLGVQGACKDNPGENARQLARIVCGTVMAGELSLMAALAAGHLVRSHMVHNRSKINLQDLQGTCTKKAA
Put plainly: Inhibition of HMG-coA reductase in CD rat liver microsomal-cytosol fraction assessed as inhibition of total lipid synthesis using [2-14C]acetate as substrate after 90 mins by scintillation counting analysis. In a few lines: (§2)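 Male CD rats, 150–200 g, housed singly 5 days on chow with 2% DEAE-cellulose, killed by cervical dislocation. Liver microsomal-cytosol fraction as enzyme source, [2-14C]acetate substrate, 90 min at 37 °C. Compounds added in Me2SO, at least four concentrations, duplicates. Lipid extract counted by scintillation (dpm). Heat-inactivated fraction corrects for nonenzymatic incorporation. Fractions are total lipid, nonsaponifiable lipid and fatty acid. IC50 is molar concentration giving 50% inhibition.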
(Liver microsomes are vesicles of endoplasmic reticulum, rich in cytochrome P450 enzymes.)

The target of test [4] is T1, 3-hydroxy-3-methylglutaryl-coenzyme A reductase. Put plainly: Inhibition of HMG-coA reductase in CD rat liver microsomal-cytosol fraction assessed as inhibition of nonsaponifiable lipid synthesis using [2-14C]acetate as substrate after 90 mins by scintillation counting analysis. In short, it runs like this: as §2
The subject of test [5] is Rattus norvegicus. Put plainly: Hypolipidemic activity in intact normal CD rat assessed as reduction in serum triglyceride level at 0.40 mmol/kg/day administered through diet for 5 days measured on day 6. The class given is functional. In a few lines:
as §1

In test [6] the test system is Rattus norvegicus. Put plainly: Hypolipidemic activity in intact normal CD rat assessed as reduction in serum cholesterol level at 0.40 mmol/kg/day administered through diet for 5 days measured on day 6. The class given is functional. In short, it runs like this:
as §1

Test [7] concerns Rattus norvegicus. Put plainly: Hypolipidemic activity in intact normal CD rat assessed as reduction in serum triglyceride level at 0.43 mmol/kg/day administered through diet for 5 days measured on day 6. Type of test: functional. In short, it runs like this:
as §1

Test [8] deals with Rattus norvegicus. Put plainly: Hypolipidemic activity in intact normal CD rat assessed as reduction in serum cholesterol level at 0.43 mmol/kg/day administered through diet for 5 days measured on day 6. The class given is functional. In a few lines:
as §1

Test [9] has as its system Rattus norvegicus. Put plainly: Hypolipidemic activity in intact normal CD rat assessed as reduction in serum cholesterol level at 0.36 mmol/kg/day administered through diet for 5 days measured on day 6. The class given is functional. In short, it runs like this:
as §1

For test [10], the system named is Rattus norvegicus. Put plainly: Hypolipidemic activity in intact normal CD rat assessed as reduction in serum triglyceride level at 0.36 mmol/kg/day administered through diet for 5 days measured on day 6. Type of test: functional. In a few lines: as §1
Test [11] relates to Rattus norvegicus. The experiment in a line: Hypolipidemic activity in intact normal CD rat assessed as reduction in serum cholesterol level at 0.41 mmol/kg/day administered through diet for 5 days measured on day 6. Type of test: functional. In short, it runs like this: as §1
Test [12] concerns Rattus norvegicus. Put plainly: Hypolipidemic activity in intact normal CD rat assessed as reduction in serum triglyceride level at 0.41 mmol/kg/day administered through diet for 5 days measured on day 6. Type of test: functional. In a few lines: as §1
In test [13] the test system is Rattus norvegicus. Put plainly: Hypolipidemic activity in intact normal CD rat assessed as reduction in serum triglyceride level at 0.39 mmol/kg/day administered through diet for 5 days measured on day 6. Type of test: functional. In a few lines:
as §1

The test system of test [14] is Rattus norvegicus. The experiment in a line: Hypolipidemic activity in intact normal CD rat assessed as reduction in serum cholesterol level at 0.39 mmol/kg/day administered through diet for 5 days measured on day 6. Type of test: functional. In a few lines:
as §1

Test [15] relates to Rattus norvegicus. Put plainly: Hypolipidemic activity in intact normal CD rat assessed as reduction in serum cholesterol level at 0.42 mmol/kg/day administered through diet for 5 days measured on day 6. The class given is functional. In short, it runs like this:
as §1

In test [16] the test system is Rattus norvegicus. The experiment in a line: Hypolipidemic activity in intact normal CD rat assessed as reduction in serum triglyceride level at 0.42 mmol/kg/day administered through diet for 5 days measured on day 6. Type of test: functional. In short, it runs like this:
as §1

In test [17] the test system is Rattus norvegicus. The experiment in a line: Hypolipidemic activity in intact normal CD rat assessed as reduction in serum cholesterol level at 0.51 mmol/kg/day administered through diet for 5 days measured on day 6. Type of test: functional. In a few lines:
as §1

For test [18], the system named is Rattus norvegicus. The experiment in a line: Hypolipidemic activity in intact normal CD rat assessed as reduction in serum triglyceride level at 0.51 mmol/kg/day administered through diet for 5 days measured on day 6. The class given is functional. In a few lines:
as §1

In test [19] the test system is Rattus norvegicus. The experiment in a line: Hypolipidemic activity in intact normal CD rat assessed as reduction in serum cholesterol level at 0.45 mmol/kg/day administered through diet for 5 days measured on day 6. Type of test: functional. In a few lines:
as §1

Test [20] has as its system Rattus norvegicus. The experiment in a line: Hypolipidemic activity in intact normal CD rat assessed as reduction in serum triglyceride level at 0.45 mmol/kg/day administered through diet for 5 days measured on day 6. Type of test: functional. In a few lines: as §1

Some results are limits rather than exact numbers.

For orientation: inhibition in vivo means the percentage by which the read-out fell short of the control. For orientation: IC50 means the point on the concentration scale where inhibition reaches its midpoint. `CC(CC(=O)O)CC(=O)c1ccc2sc3ccccc3c2c1` (stereo unspecified): the inhibition in vivo at 380 µmol/kg in [1] was 26%; in [2], 16%. The concentration for half-maximal inhibition (IC50) in test [3] amounted to 310 µM; in test [4], 160 µM.
Turning to `CC(CCc1ccc(Sc2ccccc2)cc1)CC(=O)O` (stereo unspecified), the inhibition in vivo at 400 µmol/kg in test [5] was at least 36%; in test [6], 26%. The half-maximal inhibitory concentration (IC50) in [3] was 40 µM; in [4], 20 µM.
Regarding `CC(CC(=O)O)CC(=O)c1ccc(Oc2ccccc2)cc1` (stereo unspecified), the inhibition in vivo at 400 µmol/kg in test [5] is at least 36%; in test [6] it was 16%. Moreover, the IC50 in [3] turned out to be 850 µM; in [4] it was 290 µM.
In the case of `CC(CC(=O)O)CC(=O)c1ccc(Sc2ccccc2)cc1` (stereo unspecified), the inhibition in vivo at 380 µmol/kg in test [1] is at least 36%; in [2], 16%. The IC50 in test [3] was determined as 570 µM; in [4], 240 µM.
With `CC(CCc1ccc2sc3ccccc3c2c1)CC(=O)O` (stereo unspecified), the inhibition in vivo at 430 µmol/kg in test [7] was at least 36%; in test [8], 0%. For the same molecule, the concentration for half-maximal inhibition (IC50) in [3] turned out to be 190 µM; in test [4] it was 70 µM.
As for `CC(CCc1ccc(S(=O)(=O)c2ccccc2)cc1)CC(=O)O` (stereo unspecified), the inhibition in vivo at 360 µmol/kg in [9] was determined as 45%; in test [10] it was 60%. Further, the values for the IC50 in test [3] and in test [4] were 70 µM and 40 µM, respectively.
Consider `CC(CCc1ccc2oc3ccccc3c2c1)CC(=O)O` (stereo unspecified), for which the inhibition in vivo at 430 µmol/kg in test [7] is at least 36%; in test [8], 26%. For the same molecule, the IC50 in test [3] is 810 µM; in [4] it was 360 µM.
On to `CC(CC(=O)O)CC(=O)c1ccc2oc3ccccc3c2c1` (stereo unspecified), for which the inhibition in vivo at 410 µmol/kg in test [11] was 0%; in test [12] it was 26%. The values for the IC50 in [3] and in test [4] were 260 µM and 110 µM, respectively.
`CC(CCc1ccc2c(c1)-c1ccccc1S2(=O)=O)CC(=O)O` (stereo unspecified): the inhibition in vivo at 360 µmol/kg in [9] is 16%; in test [10], at least 36%. The IC50 in test [3] came out at 50 µM; in test [4], 80 µM.
`CC(CC(=O)O)CC(=O)c1ccc2c(c1)CCc1ccccc1-2` (stereo unspecified): the inhibition in vivo at 390 µmol/kg is at least 36% in test [13] and 0% in test [14]. For the same molecule, the half-inhibitory concentration (IC50) amounted to 60 µM in test [3] and 30 µM in test [4].
As for `CC(CC(=O)O)CC(=O)c1ccc(-c2ccccc2)cc1` (stereo unspecified), the values for the inhibition in vivo at 430 µmol/kg in test [7] and in test [8] were 16% and 26%, respectively. For the same molecule, the IC50 in [3] was 180 µM; in [4] it was 70 µM.
With `CC(CCc1ccc(Oc2ccccc2)cc1)CC(=O)O` (stereo unspecified), the inhibition in vivo at 420 µmol/kg in [15] was 26%; in test [16], at least 36%. The results for the IC50 in [3] and in test [4] were 30 µM and 20 µM, respectively.
Consider `CC(C)(Oc1ccc(Cl)cc1)C(=O)O`, for which the inhibition in vivo at 510 µmol/kg in test [17] and in test [18] was 26% in each case. For the same molecule, the IC50 in test [3] amounted to 630 µM; in [4], 860 µM.
As to `CC(CCc1ccc(-c2ccccc2)cc1)CC(=O)O` (stereo unspecified), the inhibition in vivo at 450 µmol/kg was 16% in test [19] and 26% in [20]. Also, the IC50 in test [3] turned out to be 20 µM; in [4], 2 µM.
